# Experimental data from ChEMBL document CHEMBL1275595, “Antimicrobial activity of a halocidin-derived peptide resistant to attacks by proteases” (2010).
# The source made the active and inactive calls. The rule behind the calls is not given here. Bridge positions count the residues as written; N and C are the ends. Peptide text beside a SMILES is read from it. I, II: the chains in the order shown.
# Columns and labels:
# Staphylococcus aureus [1] = test: Antimicrobial activity against methicillin-resistant Staphylococcus aureus CCARM 3696 by radial diffusion assay incubated with chymotrypsin; assay type: functional, organism-based
# Pseudomonas aeruginosa = test: Antimicrobial activity against multidrug-resistant Pseudomonas aeruginosa CCARM 2161 after 18 hrs by broth dilution method; assay type: functional; settings: CCARM 2161, 18 h
# Method in brief: (§1)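 Broth dilution per CLSI. Bacteria were grown overnight to stationary phase in Mueller-Hinton broth and diluted in fresh MHB to 2 × 10^5 CFU/ml. Stocks at 640 μg/ml in 0.01% acetic acid were 2-fold serially diluted to 10 μg/ml, and 11 μl was added to 100 μl of bacteria. After 18 h at 37°C, MIC was the lowest concentration with no visible turbidity. Run in triplicate.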
# Staphylococcus aureus [2] = test: Antimicrobial activity against methicillin-resistant Staphylococcus aureus CCARM 3696 by colony count assay incubated with trypsin for 1 hr; assay type: functional, organism-based
# Method in brief: (§2)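 Peptide (20 μg) was incubated at 37°C with 50 nM trypsin in 100 μl of 10 mM sodium phosphate, then heated 10 min at 80°C and cooled. MRSA (100 μl, 2 × 10^7 CFU/ml) was added for 5 min. Aliquots were plated on TSA (1.5% agarose, 3% TSB in NaP) and counted after overnight growth at 37°C. Read-out was CFU/ml; repeated three times on different days.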
# Staphylococcus aureus [3] = test: Antimicrobial activity against methicillin-resistant Staphylococcus aureus CCARM 3696 by radial diffusion assay incubated with chymotrypsin for 1 hr; assay type: functional, organism-based
# Listeria monocytogenes = test: Antimicrobial activity against Listeria monocytogenes KCTC 19111 after 18 hrs by broth dilution method; assay type: functional; settings: KCTC 19111, 18 h
# Method in brief: (§3)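 Broth microdilution following CLSI recommendations. Bacteria were grown overnight to stationary phase in Mueller-Hinton broth, then diluted in fresh MHB to 2 × 10^5 CFU/ml. Peptide or antibiotic stocks of 640 μg/ml in 0.01% acetic acid were serially 2-fold diluted to 10 μg/ml, and each was added to the bacterial suspension at 11 μl per 100 μl. Plates were incubated 18 h at 37°C. MIC was taken as the lowest concentration giving no visible turbidity, in triplicate.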
# Staphylococcus aureus [4] = test: Antimicrobial activity against methicillin-resistant Staphylococcus aureus CCARM 3696 by colony count assay incubated with trypsin for 10 mins; assay type: functional, organism-based; method in brief: as §2
# Salmonella enterica = test: Antimicrobial activity against Salmonella enterica KCTC 2930 after 18 hrs by broth dilution method; assay type: functional; settings: KCTC 2930, 18 h; method in brief: as §3
# Enterococcus faecium = test: Antimicrobial activity against vancomycin-resistant Enterococcus faecium CCARM 5028 after 18 hrs by broth dilution method; assay type: functional; settings: CCARM 5028, 18 h; method in brief: as §1
# Staphylococcus aureus [5] = test: Antimicrobial activity against methicillin-resistant Staphylococcus aureus CCARM 3696 by radial diffusion assay incubated with trypsin; assay type: functional, organism-based
# Staphylococcus aureus [6] = test: Antimicrobial activity against methicillin-resistant Staphylococcus aureus CCARM 3696 by radial diffusion assay incubated with matrix metalloprotease 7 for 1 hr; assay type: functional, organism-based
# Staphylococcus aureus [7] = test: Antimicrobial activity against methicillin-resistant Staphylococcus aureus CCARM 3696 by colony count assay incubated with trypsin for 20 mins; assay type: functional, organism-based; method in brief: as §2
# Escherichia coli = test: Antimicrobial activity against Escherichia coli KCTC 1039 after 18 hrs by broth dilution method; assay type: functional; settings: KCTC 1039, 18 h; method in brief: as §3
# Bacillus subtilis = test: Antimicrobial activity against Bacillus subtilis KCTC 2213 after 18 hrs by broth dilution method; assay type: functional; settings: KCTC 2213, 18 h; method in brief: as §3
# Staphylococcus aureus [8] = test: Antimicrobial activity against methicillin-resistant Staphylococcus aureus CCARM 3696 by radial diffusion assay incubated with Staphylococcus aureus Culture supernatant for 1 hr; assay type: functional, organism-based
# Staphylococcus aureus [9] = test: Antimicrobial activity against methicillin-resistant Staphylococcus aureus CCARM 3696 after 18 hrs by broth dilution method; assay type: functional; settings: CCARM 3696, 18 h; method in brief: as §1
# Citrobacter freundii = test: Antimicrobial activity against Citrobacter freundii KCTC 2359 after 18 hrs by broth dilution method; assay type: functional; settings: KCTC 2359, 18 h; method in brief: as §3
# Klebsiella oxytoca = test: Antimicrobial activity against Klebsiella oxytoca KCTC 1686 after 18 hrs by broth dilution method; assay type: functional; settings: KCTC 1686, 18 h; method in brief: as §3
# Staphylococcus aureus [10] = test: Antimicrobial activity against methicillin-resistant Staphylococcus aureus CCARM 3696 by radial diffusion assay incubated with Pseudomonas aeruginosa Culture supernatant for 1 hr; assay type: functional, organism-based
# Micrococcus luteus = test: Antimicrobial activity against Micrococcus luteus KCTC 9341 after 18 hrs by broth dilution method; assay type: functional; settings: KCTC 9341, 18 h; method in brief: as §3
# Staphylococcus aureus [11] = test: Antimicrobial activity against methicillin-resistant Staphylococcus aureus CCARM 3696 by radial diffusion assay; assay type: functional, organism-based
# Method in brief: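 Radial diffusion. Washed mid-log MRSA (4 × 10^6 CFU) was mixed into 10 ml underlay of 1% agarose and 0.03% TSB in 9 mM NaP/1 mM sodium citrate, pH 7.4. Wells 3 mm wide received 5 μl of peptide at 200 μg/ml in 0.01% acetic acid. After 3 h at 37°C, a 1% agarose/6% TSB overlay was added and plates were incubated overnight. Clear zone diameter was read in units, 0.1 mm = 1 unit.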
compound,measurement,setting,value
CC(C)C[C@H](NC(=O)CNC(=O)[C@H](Cc1cnc[nH]1)NC(=O)[C@H](Cc1cnc[nH]1)NC(=O)[C@H](CC(C)C)NC(=O)[C@H](CC(C)C)NC(=O)[C@H](C)NC(=O)[C@H](CC(N)=O)NC(=O)[C@H](CC(C)C)NC(=O)[C@H](Cc1c[nH]c2ccccc12)NC(=O)[C@@H](N)CCCCN)C(=O)N[C@@H](CC(N)=O)C(=O)N[C@@H](CSSC[C@H](NC(=O)[C@H](CC(N)=O)NC(=O)[C@H](CC(C)C)NC(=O)CNC(=O)[C@H](Cc1cnc[nH]1)NC(=O)[C@@H](N)Cc1cnc[nH]1)C(=O)N[C@@H](C)C(=O)N[C@@H](CCCCN)C(=O)NCC(=O)N[C@H](C(=O)N[C@@H](CC(C)C)C(=O)N[C@@H](C)C(N)=O)C(C)C)C(=O)N[C@@H](C)C(=O)N[C@@H](CCCCN)C(=O)NCC(=O)N[C@H](C(=O)N[C@@H](CC(C)C)C(=O)N[C@@H](C)C(N)=O)C(C)C (I: H-KWLNALLHHGLNCAKGVLA-NH2 / II: H-HHGLNCAKGVLA-NH2; disulfide I:13-II:6),Activity,Staphylococcus aureus [1],Active
CC(C)C[C@H](NC(=O)CNC(=O)[C@H](Cc1cnc[nH]1)NC(=O)[C@H](Cc1cnc[nH]1)NC(=O)[C@H](CC(C)C)NC(=O)[C@H](CC(C)C)NC(=O)[C@H](C)NC(=O)[C@H](CCCCN)NC(=O)[C@H](CCCCN)NC(=O)[C@H](Cc1c[nH]c2ccccc12)NC(=O)[C@@H](N)CCCCN)C(=O)N[C@@H](CC(N)=O)C(=O)N[C@@H](CSSC[C@H](NC(=O)[C@H](CC(N)=O)NC(=O)[C@H](CC(C)C)NC(=O)CNC(=O)[C@H](Cc1cnc[nH]1)NC(=O)[C@H](Cc1cnc[nH]1)NC(=O)[C@H](CC(C)C)NC(=O)[C@H](CC(C)C)NC(=O)[C@H](C)NC(=O)[C@H](CCCCN)NC(=O)[C@H](CCCCN)NC(=O)[C@H](Cc1c[nH]c2ccccc12)NC(=O)[C@@H](N)CCCCN)C(=O)N[C@@H](C)C(=O)N[C@@H](CCCCN)C(=O)NCC(=O)N[C@H](C(=O)N[C@@H](CC(C)C)C(=O)N[C@@H](C)C(=O)O)C(C)C)C(=O)N[C@@H](C)C(=O)N[C@@H](CCCCN)C(=O)NCC(=O)N[C@H](C(=O)N[C@@H](CC(C)C)C(=O)N[C@@H](C)C(N)=O)C(C)C (I: H-KWKKALLHHGLNCAKGVLA-NH2 / II: H-KWKKALLHHGLNCAKGVLA-OH; disulfide I:13-II:13),MIC,Pseudomonas aeruginosa,4 µg/mL
same,Activity,Staphylococcus aureus [2],Active
same,Activity,Staphylococcus aureus [3],Active
same,MIC,Listeria monocytogenes,2 µg/mL
same,Activity,Staphylococcus aureus [4],inactive
same,MIC,Salmonella enterica,2 µg/mL
same,MIC,Enterococcus faecium,2 µg/mL
same,Activity,Staphylococcus aureus [5],inactive
same,Activity,Staphylococcus aureus [6],Active
same,Activity,Staphylococcus aureus [7],inactive
same,MIC,Escherichia coli,2 µg/mL
same,MIC,Bacillus subtilis,2 µg/mL
same,Activity,Staphylococcus aureus [8],inactive
same,MIC,Staphylococcus aureus [9],4 µg/mL
same,MIC,Citrobacter freundii,4 µg/mL
same,MIC,Klebsiella oxytoca,2 µg/mL
same,Activity,Staphylococcus aureus [10],inactive
same,MIC,Micrococcus luteus,4 µg/mL
CC(C)C[C@H](NC(=O)CNC(=O)[C@H](Cc1cnc[nH]1)NC(=O)[C@@H](N)Cc1cnc[nH]1)C(=O)N[C@@H](CC(N)=O)C(=O)N[C@@H](CSSC[C@H](NC(=O)[C@H](CC(N)=O)NC(=O)[C@H](CC(C)C)NC(=O)CNC(=O)[C@H](Cc1cnc[nH]1)NC(=O)[C@@H](N)Cc1cnc[nH]1)C(=O)N[C@@H](C)C(=O)N[C@@H](CCCCN)C(=O)NCC(=O)N[C@H](C(=O)N[C@@H](CC(C)C)C(=O)N[C@@H](C)C(N)=O)C(C)C)C(=O)N[C@@H](C)C(=O)N[C@@H](CCCCN)C(=O)NCC(=O)N[C@H](C(=O)N[C@@H](CC(C)C)C(=O)N[C@@H](C)C(N)=O)C(C)C (I: H-HHGLNCAKGVLA-NH2 / II: H-HHGLNCAKGVLA-NH2; disulfide I:6-II:6),Activity,Staphylococcus aureus [1],Active
CC(C)C[C@H](NC(=O)CNC(=O)[C@H](Cc1cnc[nH]1)NC(=O)[C@H](Cc1cnc[nH]1)NC(=O)[C@H](CC(C)C)NC(=O)[C@H](CC(C)C)NC(=O)[C@H](C)NC(=O)[C@H](CCCCN)NC(=O)[C@@H](N)CCCCN)C(=O)N[C@@H](CC(N)=O)C(=O)N[C@@H](CSSC[C@H](NC(=O)[C@H](CC(N)=O)NC(=O)[C@H](CC(C)C)NC(=O)CNC(=O)[C@H](Cc1cnc[nH]1)NC(=O)[C@@H](N)Cc1cnc[nH]1)C(=O)N[C@@H](C)C(=O)N[C@@H](CCCCN)C(=O)NCC(=O)N[C@H](C(=O)N[C@@H](CC(C)C)C(=O)N[C@@H](C)C(N)=O)C(C)C)C(=O)N[C@@H](C)C(=O)N[C@@H](CCCCN)C(=O)NCC(=O)N[C@H](C(=O)N[C@@H](CC(C)C)C(=O)N[C@@H](C)C(N)=O)C(C)C (I: H-KKALLHHGLNCAKGVLA-NH2 / II: H-HHGLNCAKGVLA-NH2; disulfide I:11-II:6),Activity,Staphylococcus aureus [11],inactive
